From ChEMBL document CHEMBL2163221, “Discovery of a potential anti-ischemic stroke agent: 3-pentylbenzo[c]thiophen-1(3H)-one” (J Med Chem, 2012)
Activity calls are given as the source filed them. No cut-off for these calls is given here.

How the values were obtained:
Platelet [1] = assay: Inhibition of arachidonic acid-induced platelet aggregation in rabbit platelet rich plasma by Born's turbidimetric method; format: functional; conditions: Oryctolagus cuniculus
Summary of the method: (§1)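 Rabbit carotid blood in 3.8% sodium citrate (9:1); PRP by 500g spin for 10 min, PPP by a further 3000g spin for 10 min. PRP was preincubated in duplicate for 5 min at 37 °C with vehicle or agent (0.1, 0.2, 0.4, 0.8, 1.6 mM). Aggregation was triggered by ADP (10 μM final) or AA (1 mM), and maximal light transmission was read within 5 min, within 3 h of collection. Inhibition % = 100 × (1 − treated/control); IC50 was calculated.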

Platelet [2] = assay: Inhibition of adenosine diphosphate-induced platelet aggregation in rabbit platelet rich plasma by Born's turbidimetric method; format: functional; conditions: Oryctolagus cuniculus; summary of the method: as §1
Rattus norvegicus [3] = assay: Anticerebral ischemic activity in Sprague-Dawley rat middle cerebral artery occlusion model assessed as reduction of water content in brain at 80 mg/kg, ig for 7 consecutive days; format: functional, organism-based; set-up: dose 80 mg/kg
Summary of the method: (§2)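 Rats given oral saline-vehicle pretreatment for 7 days underwent 2 h suture MCAO plus reperfusion. At 24 h the animals were decapitated and brains weighed wet, then dried at 105 °C for 24 h. Water % = (wet − dry)/wet × 100; n = 6/group.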

Plasma = assay: Anticoagulant activity in rabbit plasma assessed as length of activated partial thromboplastin time; format: functional, cell-free; conditions: Oryctolagus cuniculus
Platelet [4] = assay: Inhibition of adenosine diphosphate-induced platelet aggregation in rabbit platelet rich plasma at 0.1 mM by Born's turbidimetric method; format: functional; conditions: Oryctolagus cuniculus; summary of the method: as §1
Platelet [5] = assay: Inhibition of arachidonic acid-induced platelet aggregation in rabbit platelet rich plasma at 0.1 mM by Born's turbidimetric method; format: functional; conditions: Oryctolagus cuniculus; summary of the method: as §1
Rattus norvegicus [6] = assay: Antioxidant activity in Sprague-Dawley rat middle cerebral artery occlusion model assessed as decrease in malondialdehyde level in brain at 80 mg/kg, ig for 7 consecutive days; format: functional; set-up: scale not given: the % may be the effect or the level left; conditions: route intragastric
Summary of the method: (§3)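 Rats pretreated orally in saline for 7 days underwent 2 h MCAO with reperfusion. At 24 h brains were removed, rinsed in cold 0.9% saline, blotted and stored at −70 °C. After protein quantification, GSH, SOD activity and MDA were measured with commercial kits; n = 12/group.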

Rattus norvegicus [7] = assay: Antioxidant activity in Sprague-Dawley rat middle cerebral artery occlusion model assessed as increase in superoxide dismutase activity at 80 mg/kg, ig for 7 consecutive days; format: functional; conditions: route intragastric; summary of the method: as §3
Rattus norvegicus [8] = assay: Antioxidant activity in Sprague-Dawley rat middle cerebral artery occlusion model assessed as increase in glutathione level in brain at 80 mg/kg, ig for 7 consecutive days; format: functional; conditions: route intragastric; summary of the method: as §3
Rattus norvegicus [9] = assay: Anticerebral ischemic activity in Sprague-Dawley rat middle cerebral artery occlusion model assessed as reduction in infarct size in brain at 80 mg/kg, ig for 7 consecutive days by TTC assay; format: functional; set-up: scale not given: the % may be the effect or the level left; conditions: route intragastric
Summary of the method: (§4)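 SD rats, chloral hydrate 350 mg/kg ip anaesthesia; right MCA occluded 2 h by silicone-tipped 4-0 nylon filament via ECA into ICA (>80% CBF drop by laser Doppler, 37 ± 0.5 °C), then reperfusion. Dosed in normal saline orally daily 7 days before ischemia. At 24 h, 2-mm coronal slices stained 2% TTC 30 min 37 °C; infarct area as % of whole brain; n = 6.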

Rattus norvegicus [10] = assay: Anticerebral ischemic activity in Sprague-Dawley rat middle cerebral artery occlusion model assessed as reduction in neurological deficit score at 80 mg/kg, ig for 7 consecutive days by Longa's method; format: functional; set-up: scale not given: the % may be the effect or the level left; conditions: route intragastric
Summary of the method: (§5)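 SD rats were dosed orally in normal saline for 7 days before ischemia (n = 12/group). They were anesthetized ip with 350 mg/kg chloral hydrate and given MCAO with a silicone-tipped 4-0 nylon suture for 2 h, then reperfusion. Occlusion was confirmed as >80% CBF drop by laser Doppler, with core temperature held at 37 °C. Deficits were scored blinded by modified Longa's method 24 h after reperfusion.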

PC-12 [11] = assay: Antioxidant activity in rat PC12 cells assessed as inhibition of hydroxyl radical-induced cytotoxicity at 10 uM treated for 2 hrs prior to H2O2/Fe+ challenge measured after 1 hr by MTT assay (reference value: 61.95%); format: functional; set-up: scale not given: the % may be the effect or the level left
PC-12 [12] = assay: Antioxidant activity in rat PC12 cells assessed as inhibition of hydrogen peroxide induced cytotoxicity at 10 uM treated for 2 hrs prior to H2O2 challenge measured after 1 hr by MTT assay (reference value: 52.45%); format: functional; set-up: scale not given: the % may be the effect or the level left
Rattus norvegicus [13] = assay: Antithrombotic activity in Sprague-Dawley rat arteriovenous shunt model assessed as reduction of thrombus dry weight at 80 mg/kg, po qd for 5 consecutive days; format: functional; set-up: scale not given: the % may be the effect or the level left
Summary of the method: (§6)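 Male SD rats were dosed by gavage in saline daily for 5 days (n = 12/group). An A-V shunt linked the right carotid artery to the left jugular vein: a saline-filled 14 cm polyethylene tube holding 6 cm of four braided silk threads. After 15 min of flow, the threads were weighed wet, then dried 6 h at room temperature and reweighed, less the pre-experiment thread weight.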

Rattus norvegicus [14] = assay: Antithrombotic activity in Sprague-Dawley rat arteriovenous shunt model assessed as reduction of thrombus wet weight at 80 mg/kg, po qd for 5 consecutive days; format: functional; set-up: scale not given: the % may be the effect or the level left; summary of the method: as §6
Rattus norvegicus [15] = assay: Antioxidant activity in Sprague-Dawley rat middle cerebral artery occlusion model assessed as decrease in malondialdehyde level in brain at 3 mg/kg, ig for 7 consecutive days; format: functional; set-up: scale not given: the % may be the effect or the level left; conditions: route intragastric; summary of the method: as §3
Rattus norvegicus [16] = assay: Antioxidant activity in Sprague-Dawley rat middle cerebral artery occlusion model assessed as increase in superoxide dismutase activity at 3 mg/kg, ig for 7 consecutive days; format: functional; conditions: route intragastric; summary of the method: as §3
Rattus norvegicus [17] = assay: Antioxidant activity in Sprague-Dawley rat middle cerebral artery occlusion model assessed as increase in glutathione level in brain at 3 mg/kg, ig for 7 consecutive days; format: functional; conditions: route intragastric; summary of the method: as §3
Rattus norvegicus [18] = assay: Anticerebral ischemic activity in Sprague-Dawley rat middle cerebral artery occlusion model assessed as reduction of water content in brain at 3 mg/kg, ig for 7 consecutive days; format: functional, organism-based; set-up: dose 3 mg/kg; summary of the method: as §2
Rattus norvegicus [19] = assay: Anticerebral ischemic activity in Sprague-Dawley rat middle cerebral artery occlusion model assessed as reduction in infarct size in brain at 3 mg/kg, ig for 7 consecutive days by TTC assay; format: functional; set-up: scale not given: the % may be the effect or the level left; conditions: route intragastric; summary of the method: as §4
Rattus norvegicus [20] = assay: Anticerebral ischemic activity in Sprague-Dawley rat middle cerebral artery occlusion model assessed as reduction in neurological deficit score at 3 mg/kg, ig for 7 consecutive days by Longa's method; format: functional; set-up: scale not given: the % may be the effect or the level left; conditions: route intragastric; summary of the method: as §5
Rattus norvegicus [21] = assay: Antithrombotic activity in Sprague-Dawley rat arteriovenous shunt model assessed as reduction of thrombus dry weight at 3 mg/kg, po qd for 5 consecutive days; format: functional; set-up: scale not given: the % may be the effect or the level left; summary of the method: as §6
Rattus norvegicus [22] = assay: Antithrombotic activity in Sprague-Dawley rat arteriovenous shunt model assessed as reduction of thrombus wet weight at 3 mg/kg, po qd for 5 consecutive days; format: functional; set-up: scale not given: the % may be the effect or the level left; summary of the method: as §6

Structure (SMILES): CCCCCCC1SC(=O)c2ccccc21 (racemic)
- IC50 (Platelet [1]): 830 µM
- IC50 (Platelet [2]): 800 µM

Structure (SMILES): CCCCCCCC1SC(=O)c2ccccc21 (racemic)
- IC50 (Platelet [1]): > 1000 µM
- IC50 (Platelet [2]): 720 µM

Structure (SMILES): O=C1SC(Cc2ccccc2)c2ccccc21 (racemic)
- IC50 (Platelet [1]): > 1000 µM
- IC50 (Platelet [2]): > 1000 µM

Structure (SMILES): CCCCC1OC(=O)c2ccccc21 (racemic) [RAC-3-N-BUTYLPHTHALIDE]
- Activity (Rattus norvegicus [3]): inactive
- Activity (Plasma): inactive
- inhibition at 100 µM (Platelet [4]): 9.5%
- inhibition at 100 µM (Platelet [5]): 17.4%
- Activity (Rattus norvegicus [6]): 25.73%
- Activity (Rattus norvegicus [7]): 33.61%
- Activity (Rattus norvegicus [8]): 40.83%
- Activity (Rattus norvegicus [9]): 40.04%
- Activity (Rattus norvegicus [10]): 31.47%
- Activity (PC-12 [11]): 73.05%
- Activity (PC-12 [12]): 68.05%
- Activity (Rattus norvegicus [13]): 26.9%
- IC50 (Platelet [1]): 480 µM
- IC50 (Platelet [2]): > 1000 µM
- Activity (Rattus norvegicus [14]): 23.58%

Structure (SMILES): CC(=O)Oc1ccccc1C(=O)O [ASPIRIN]
- Activity (Plasma): inactive
- inhibition at 100 µM (Platelet [4]): 10.8%
- inhibition at 100 µM (Platelet [5]): 37.2%
- Activity (Rattus norvegicus [13]): 34.19%
- IC50 (Platelet [1]): 150 µM
- IC50 (Platelet [2]): 880 µM
- Activity (Rattus norvegicus [14]): 33.45%

Structure (SMILES): CC1=NN(c2ccccc2)C(=O)C1 [EDARAVONE]
- Activity (Plasma): inactive
- inhibition at 100 µM (Platelet [4]): 11.5%
- inhibition at 100 µM (Platelet [5]): 36.1%
- Activity (Rattus norvegicus [15]): 28.52%
- Activity (Rattus norvegicus [16]): 34.2%
- Activity (Rattus norvegicus [17]): 58.33%
- Activity (Rattus norvegicus [18]): Active
- Activity (Rattus norvegicus [19]): 37.31%
- Activity (Rattus norvegicus [20]): 34.46%
- Activity (PC-12 [11]): 83.3%
- Activity (PC-12 [12]): 78.05%
- Activity (Rattus norvegicus [21]): 30.08%
- Activity (Rattus norvegicus [22]): 36.14%
- IC50 (Platelet [1]): 250 µM
- IC50 (Platelet [2]): 850 µM
